Drawing on ChEMBL document CHEMBL1143388 (Bioorg Med Chem, 2009), this text covers Emax, Ki and EC50 for twelve compounds.

Experiment [1] deals with T1, Kappa-type opioid receptor (Homo sapiens, UniProt P41145). Briefly: Agonist activity at human KOPR expressed in CHO cells assessed as enhancement of [35S]GTPgammaS binding at 10 uM relative to U50488. The format is functional, cell-based. Background: Binding of GTPγS marks nucleotide exchange on a G protein.
For a further experiment, the target named is Mu-type opioid receptor (Rattus norvegicus, UniProt P33535). Briefly: Binding affinity to rat MOPR expressed in CHO cells. It counts as cell-based. The procedure, abridged:
(§1)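 Competitive displacement of [3H]diprenorphine from membranes of CHO cells stably transfected with rat MOPR or mouse DOPR. Buffer: 50 mM Tris-HCl, pH 7.4, with 1 mM EGTA. Ki values were derived from inhibition curves. Each value is the mean of at least three independent experiments run in duplicate.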

Experiment [2] has as its target Delta-type opioid receptor (Mus musculus, UniProt P32300). The experiment is described as follows: Binding affinity to mouse DOPR expressed in CHO cells. It counts as cell-based. The procedure, abridged:
as §1

The target in experiment [3] is T1, Kappa-type opioid receptor. Briefly: Displacement of [3H]diprenorphine from human KOPR expressed in CHO cells. It counts as cell-based. (Displacement assays read how much labelled ligand stays bound in the presence of the test substance.)
In experiment [4] the target is T1, Kappa-type opioid receptor. Briefly: Agonist activity at human KOPR expressed in CHO cells assessed as enhancement of [35S]GTPgammaS binding. It counts as functional, cell-based.

SMILES strings stand for the structures. A value given as a limit tells only on which side of the number the result lay.

Chain of Mu-type opioid receptor (P33535 whole entry): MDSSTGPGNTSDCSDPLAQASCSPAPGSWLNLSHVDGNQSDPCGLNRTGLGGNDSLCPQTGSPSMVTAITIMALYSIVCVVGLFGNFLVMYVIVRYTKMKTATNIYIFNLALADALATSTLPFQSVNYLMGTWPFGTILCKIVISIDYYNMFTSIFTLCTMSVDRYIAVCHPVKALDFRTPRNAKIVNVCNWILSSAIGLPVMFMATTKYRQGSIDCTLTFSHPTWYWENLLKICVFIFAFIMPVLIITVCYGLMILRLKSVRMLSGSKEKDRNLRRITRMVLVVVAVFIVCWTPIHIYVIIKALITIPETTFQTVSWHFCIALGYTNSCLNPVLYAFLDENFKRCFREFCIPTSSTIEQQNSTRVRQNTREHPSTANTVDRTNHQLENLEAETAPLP
Chain of Delta-type opioid receptor (P32300 whole entry): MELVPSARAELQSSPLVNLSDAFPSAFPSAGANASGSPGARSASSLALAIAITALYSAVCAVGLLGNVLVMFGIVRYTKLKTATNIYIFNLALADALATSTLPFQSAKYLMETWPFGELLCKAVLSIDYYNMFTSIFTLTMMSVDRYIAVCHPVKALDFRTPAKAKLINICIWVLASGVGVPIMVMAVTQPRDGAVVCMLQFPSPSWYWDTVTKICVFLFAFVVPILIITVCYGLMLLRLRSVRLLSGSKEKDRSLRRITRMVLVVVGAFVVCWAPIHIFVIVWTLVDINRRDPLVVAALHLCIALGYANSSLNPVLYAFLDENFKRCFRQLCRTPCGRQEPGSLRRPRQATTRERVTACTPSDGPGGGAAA
T1 sequence (P41145 whole entry): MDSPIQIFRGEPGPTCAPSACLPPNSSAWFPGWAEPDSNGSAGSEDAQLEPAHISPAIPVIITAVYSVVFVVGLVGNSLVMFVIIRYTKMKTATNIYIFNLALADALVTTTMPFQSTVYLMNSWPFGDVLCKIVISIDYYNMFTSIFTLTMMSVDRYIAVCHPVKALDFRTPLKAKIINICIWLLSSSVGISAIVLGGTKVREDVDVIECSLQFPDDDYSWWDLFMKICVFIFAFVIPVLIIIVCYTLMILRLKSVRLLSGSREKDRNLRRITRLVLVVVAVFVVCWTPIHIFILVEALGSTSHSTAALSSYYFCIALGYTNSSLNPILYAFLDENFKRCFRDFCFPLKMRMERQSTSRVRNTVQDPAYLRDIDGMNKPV

For orientation: Emax means the maximal effect, on the per cent scale that the assay sets. As usually defined, the Ki is a measure of affinity in units of concentration, obtained from inhibition or displacement. Read a high Ki as lower affinity. For the compound `CCOC(=O)[C@@H]1C[C@]2(C)[C@H]3C(=O)[C@@H](OC(C)=O)C[C@@H](C(=O)OC)[C@]3(C)CC[C@H]2C(=O)O1`, the Emax in experiment [1] stood at 94%. Moreover, the Ki (at Mu-type opioid receptor; in experiment [2]) was more than 1 µM throughout.
For `COC(=O)[C@@H]1C[C@H](OC(C)=O)C(=O)[C@H]2[C@@]1(C)CC[C@H]1C(=O)O[C@H](c3ccoc3Br)C[C@]21C`, the inhibition constant Ki (on Mu-type opioid receptor; in experiment [2]) was more than 1 µM each time.
As to `COC(=O)[C@@H]1C[C@H](OC(C)=O)C(=O)[C@H]2[C@@]1(C)CC[C@H]1C(=O)O[C@H](C(=O)c3cnccn3)C[C@]21C`, the Emax in experiment [1] was 103%. In addition, the Ki (at Mu-type opioid receptor; in experiment [2]) was more than 1 µM in each case.
Usually EC50 stands for the concentration giving half of the maximal effect. For the compound `COC(=O)[C@@H]1C[C@H](OC(C)=O)C(=O)[C@H]2[C@@]1(C)CC[C@H]1C(=O)O[C@H](C(=O)O)C[C@]21C`, in experiment [1], the Emax came to 99%. Besides, the results for the Ki (at Mu-type opioid receptor; in experiment [3]; in experiment [2]) were more than 1 µM, 0.055 µM and more than 1 µM, respectively. In addition, in experiment [4], the EC50 came out at 0.167 µM.
`COC[C@@H]1C[C@]2(C)[C@H]3C(=O)[C@@H](OC(C)=O)C[C@@H](C(=O)OC)[C@]3(C)CC[C@H]2C(=O)O1`: the Emax in experiment [1] worked out at 98%. In addition, the inhibition constant Ki (at Mu-type opioid receptor; in experiment [2]) was more than 1 µM throughout.
`COC(=O)[C@@H]1C[C@H](OC(C)=O)C(=O)[C@H]2[C@@]1(C)CC[C@H]1C(=O)O[C@H](C(=O)OC(C)C)C[C@]21C`: the maximal response (Emax) in experiment [1] was 94%. The inhibitory constant (Ki) (at Mu-type opioid receptor; in experiment [2]) was more than 1 µM in each case.
With `CCOC[C@@H]1C[C@]2(C)[C@H]3C(=O)[C@@H](OC(C)=O)C[C@@H](C(=O)OC)[C@]3(C)CC[C@H]2C(=O)O1`, the Ki (on Mu-type opioid receptor; in experiment [2]) was more than 1 µM in each case.
For the compound `C=Cc1occc1[C@@H]1C[C@]2(C)[C@H]3C(=O)[C@@H](OC(C)=O)C[C@@H](C(=O)OC)[C@]3(C)CC[C@H]2C(=O)O1`, the Emax in experiment [1] was 120%. Also, the inhibition constant (Ki) (at Mu-type opioid receptor; in experiment [2]) was more than 1 µM in each case.
In the case of `COC(=O)[C@@H]1C[C@H](OC(C)=O)C(=O)[C@H]2[C@@]1(C)CC[C@H]1C(=O)O[C@H](C(=O)c3cccs3)C[C@]21C`, in experiment [1], the Emax was 103%. For the same compound, the inhibitory constant (Ki) (on Mu-type opioid receptor; in experiment [2]) was more than 1 µM throughout.
`COC(=O)[C@@H]1C[C@]2(C)[C@H]3C(=O)[C@@H](OC(C)=O)C[C@@H](C(=O)OC)[C@]3(C)CC[C@H]2C(=O)O1`: the Emax in experiment [1] was 99%. Moreover, the Ki (at Mu-type opioid receptor; in experiment [2]) was more than 1 µM each time.
In the case of `COC(=O)[C@@H]1C[C@H](OC(C)=O)C(=O)[C@H]2[C@@]1(C)CC[C@H]1C(=O)O[C@H]([C@H](O)c3ccco3)C[C@]21C`, the Emax in experiment [1] was found to be 111%. Besides, the Ki (on Mu-type opioid receptor; in experiment [2]) was more than 1 µM throughout.
For `COC(=O)[C@@H]1C[C@H](OC(C)=O)C(=O)[C@H]2[C@@]1(C)CC[C@H]1C(=O)O[C@H](COC(C)=O)C[C@]21C`, the Emax in experiment [1] is 113%. Besides, the inhibition constant Ki (at Mu-type opioid receptor; in experiment [2]) was more than 1 µM throughout.
